ChEMBL document CHEMBL1156261, “Evaluation of substituted N,N'-diarylsulfonamides as activators of the tumor cell specific M2 isoform of pyruvate kinase” (J Med Chem, 2010)
Converted amounts (≈) assume the structure as drawn. The source made the active and inactive calls.

Test system: not listed separately
Assay: Kinetic solubility by quantitative nitrogen detection assay
Format: physicochemical
Conditions: not given
Summary of the method: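 Kinetic solubility was determined by quantitative nitrogen detection in three separate experiments.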

SMILES	solubility kinetic
O=S(=O)(c1ccc2c(c1)OCCO2)N1CCCN(S(=O)(=O)c2c(F)cccc2F)CC1	5.6 µM (≈ 2.66 µg/mL)
Nc1cccc(S(=O)(=O)N2CCN(S(=O)(=O)c3ccc4c(c3)OCCO4)CC2)c1	7.3 µM (≈ 3.21 µg/mL)
COc1cc(F)c(S(=O)(=O)N2CCN(S(=O)(=O)c3cccc(N)c3)CC2)c(F)c1	< 0.7 µM
O=S(=O)(c1ccc2c(c1)OCCO2)N1CCN(S(=O)(=O)c2c(F)cccc2F)CC1	< 1.1 µM
COc1cc(F)c(S(=O)(=O)N2CCCN(S(=O)(=O)c3cccc(N)c3)CC2)c(F)c1	26.3 µM (≈ 12.1 µg/mL)
Nc1cccc(S(=O)(=O)N2CCN(S(=O)(=O)c3c(F)cccc3F)CC2)c1	5.7 µM (≈ 2.38 µg/mL)
Nc1cccc(S(=O)(=O)N2CCCN(S(=O)(=O)c3ccc4c(c3)OCCO4)CC2)c1	51.2 µM (≈ 23.2 µg/mL)

Biological target: T1, Pyruvate kinase PKM (Homo sapiens, UniProt P14618)
Assay: Activation of PKM1 assessed as ATP product formation by luminescent pyruvate kinase-luciferase coupled assay
Conditions: not given
Summary of the method: (§1)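 Luciferase-coupled ATP production assay run as for PKM2: imidazole pH 7.2 buffer with KCl, MgCl2, Tween 20 and BSA, 0.1 mM ADP, 0.5 mM PEP, 1 h at r.t., Kinase-Glo luminescence. Enzyme final concentrations were PKM1 1 nM, PKL 0.1 nM, PKR 0.1 nM. % activation normalized to DMSO (neutral) and no-enzyme controls.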
Target sequence in this assay (P14618 2-531 limits assumed): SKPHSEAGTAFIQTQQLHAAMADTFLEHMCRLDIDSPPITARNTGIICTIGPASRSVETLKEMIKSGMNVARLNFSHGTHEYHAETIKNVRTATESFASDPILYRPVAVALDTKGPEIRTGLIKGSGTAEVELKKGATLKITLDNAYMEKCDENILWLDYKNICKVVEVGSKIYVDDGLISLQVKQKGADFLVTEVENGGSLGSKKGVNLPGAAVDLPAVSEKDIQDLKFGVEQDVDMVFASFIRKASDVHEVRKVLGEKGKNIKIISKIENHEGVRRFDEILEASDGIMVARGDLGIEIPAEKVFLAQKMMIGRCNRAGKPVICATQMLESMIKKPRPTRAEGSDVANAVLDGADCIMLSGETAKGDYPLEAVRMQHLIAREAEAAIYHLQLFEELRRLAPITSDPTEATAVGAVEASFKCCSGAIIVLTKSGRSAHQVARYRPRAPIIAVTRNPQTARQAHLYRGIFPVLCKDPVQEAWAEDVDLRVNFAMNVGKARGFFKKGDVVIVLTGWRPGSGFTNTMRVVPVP

SMILES	Activity
O=S(=O)(c1ccc2c(c1)OCCO2)N1CCCN(S(=O)(=O)c2c(F)cccc2F)CC1	inactive
Nc1cccc(S(=O)(=O)N2CCN(S(=O)(=O)c3ccc4c(c3)OCCO4)CC2)c1	inactive
COc1ccc(S(=O)(=O)N2CCN(S(=O)(=O)c3ccc4c(c3)OCCO4)CC2)cc1	inactive
COc1cc(F)c(S(=O)(=O)N2CCN(S(=O)(=O)c3cccc(N)c3)CC2)c(F)c1	inactive
O=S(=O)(c1ccc2c(c1)OCCO2)N1CCN(S(=O)(=O)c2c(F)cccc2F)CC1	inactive
COc1cc(F)c(S(=O)(=O)N2CCCN(S(=O)(=O)c3cccc(N)c3)CC2)c(F)c1	inactive
Nc1cccc(S(=O)(=O)N2CCN(S(=O)(=O)c3c(F)cccc3F)CC2)c1	inactive
O=C(c1c(F)cccc1F)N1CCN(S(=O)(=O)c2ccc3c(c2)OCCO3)CC1	inactive
Nc1cccc(S(=O)(=O)N2CCCN(S(=O)(=O)c3ccc4c(c3)OCCO4)CC2)c1	inactive

Biological target: Pyruvate kinase PKLR (Homo sapiens) (UniProt P30613)
Sequence (P30613 whole entry, looked up): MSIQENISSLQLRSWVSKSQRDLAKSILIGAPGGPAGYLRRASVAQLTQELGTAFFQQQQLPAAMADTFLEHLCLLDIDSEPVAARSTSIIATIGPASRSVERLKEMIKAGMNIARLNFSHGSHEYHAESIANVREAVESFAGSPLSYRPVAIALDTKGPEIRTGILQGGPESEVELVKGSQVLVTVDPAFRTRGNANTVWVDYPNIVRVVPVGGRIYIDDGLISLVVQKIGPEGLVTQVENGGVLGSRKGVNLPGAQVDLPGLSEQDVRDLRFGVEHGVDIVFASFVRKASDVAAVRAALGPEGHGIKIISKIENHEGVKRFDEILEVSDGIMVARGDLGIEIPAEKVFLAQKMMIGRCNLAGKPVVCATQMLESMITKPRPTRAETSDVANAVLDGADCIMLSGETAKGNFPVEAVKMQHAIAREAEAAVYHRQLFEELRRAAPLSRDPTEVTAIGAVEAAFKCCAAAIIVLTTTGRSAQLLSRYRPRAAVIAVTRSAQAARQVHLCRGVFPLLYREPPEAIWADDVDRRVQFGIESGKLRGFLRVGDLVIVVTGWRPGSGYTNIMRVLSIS
Assay: Activation of PKL assessed as pyruvate formation by fluorescent pyruvate kinase-lactate dehydrogenase coupled assay relative to control
Parameters: concentration or dose not given beside the values
Conditions: not given

SMILES	Activity
O=S(=O)(c1ccc2c(c1)OCCO2)N1CCCN(S(=O)(=O)c2c(F)cccc2F)CC1	< 30%
Nc1cccc(S(=O)(=O)N2CCN(S(=O)(=O)c3ccc4c(c3)OCCO4)CC2)c1	< 30%
COc1ccc(S(=O)(=O)N2CCN(S(=O)(=O)c3ccc4c(c3)OCCO4)CC2)cc1	< 30%
COc1cc(F)c(S(=O)(=O)N2CCN(S(=O)(=O)c3cccc(N)c3)CC2)c(F)c1	< 30%
O=S(=O)(c1ccc2c(c1)OCCO2)N1CCN(S(=O)(=O)c2c(F)cccc2F)CC1	< 30%
COc1cc(F)c(S(=O)(=O)N2CCCN(S(=O)(=O)c3cccc(N)c3)CC2)c(F)c1	< 30%
Nc1cccc(S(=O)(=O)N2CCN(S(=O)(=O)c3c(F)cccc3F)CC2)c1	< 30%
O=C(c1c(F)cccc1F)N1CCN(S(=O)(=O)c2ccc3c(c2)OCCO3)CC1	< 30%
Nc1cccc(S(=O)(=O)N2CCCN(S(=O)(=O)c3ccc4c(c3)OCCO4)CC2)c1	< 30%

Biological target: T1, Pyruvate kinase PKM
Assay: Activation of PKM2 assessed as pyruvate formation by fluorescent pyruvate kinase-lactate dehydrogenase coupled assay relative to fructose-1,6-bis-phosphate
Conditions: not given
Summary of the method: (§2)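 Kinetic PK–LDH coupled read: 10 nM hPK-M2 with 1 μM LDH in 50 mM Tris-Cl pH 8.0, 200 mM KCl, 15 mM MgCl2, 0.1 mM PEP, 4.0 mM ADP, 0.2 mM NADH. NADH fluorescence decrease was read at 30 s intervals over 3–6 min.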
Target sequence in this assay (P14618 2-531 limits assumed): as the sequence (P14618 2-531 limits assumed) above

SMILES	Activity
COc1ccc(S(=O)(=O)N2CCN(S(=O)(=O)c3ccc4c(c3)OCCO4)CC2)cc1	150%

Biological target: T1, Pyruvate kinase PKM
Assay: Activation of PKM1 assessed as pyruvate formation by fluorescent pyruvate kinase-lactate dehydrogenase coupled assay
Conditions: not given
Target sequence in this assay (P14618 2-531 limits assumed): as above

SMILES	Activity
O=S(=O)(c1ccc2c(c1)OCCO2)N1CCCN(S(=O)(=O)c2c(F)cccc2F)CC1	inactive
Nc1cccc(S(=O)(=O)N2CCN(S(=O)(=O)c3ccc4c(c3)OCCO4)CC2)c1	inactive
COc1ccc(S(=O)(=O)N2CCN(S(=O)(=O)c3ccc4c(c3)OCCO4)CC2)cc1	inactive
COc1cc(F)c(S(=O)(=O)N2CCN(S(=O)(=O)c3cccc(N)c3)CC2)c(F)c1	inactive
O=S(=O)(c1ccc2c(c1)OCCO2)N1CCN(S(=O)(=O)c2c(F)cccc2F)CC1	inactive
COc1cc(F)c(S(=O)(=O)N2CCCN(S(=O)(=O)c3cccc(N)c3)CC2)c(F)c1	inactive
Nc1cccc(S(=O)(=O)N2CCN(S(=O)(=O)c3c(F)cccc3F)CC2)c1	inactive
O=C(c1c(F)cccc1F)N1CCN(S(=O)(=O)c2ccc3c(c2)OCCO3)CC1	inactive
Nc1cccc(S(=O)(=O)N2CCCN(S(=O)(=O)c3ccc4c(c3)OCCO4)CC2)c1	inactive

Biological target: Pyruvate kinase PKLR (Homo sapiens) (UniProt P30613)
Assay: Activation of PKR assessed as ATP product formation by luminescent pyruvate kinase-luciferase coupled assay relative to control
Parameters: concentration or dose not given beside the values
Conditions: not given
Summary of the method: as §1

SMILES	Activity
O=S(=O)(c1ccc2c(c1)OCCO2)N1CCCN(S(=O)(=O)c2c(F)cccc2F)CC1	< 30%
Nc1cccc(S(=O)(=O)N2CCN(S(=O)(=O)c3ccc4c(c3)OCCO4)CC2)c1	< 30%
COc1ccc(S(=O)(=O)N2CCN(S(=O)(=O)c3ccc4c(c3)OCCO4)CC2)cc1	< 30%
COc1cc(F)c(S(=O)(=O)N2CCN(S(=O)(=O)c3cccc(N)c3)CC2)c(F)c1	< 30%
O=S(=O)(c1ccc2c(c1)OCCO2)N1CCN(S(=O)(=O)c2c(F)cccc2F)CC1	< 30%
COc1cc(F)c(S(=O)(=O)N2CCCN(S(=O)(=O)c3cccc(N)c3)CC2)c(F)c1	< 30%
Nc1cccc(S(=O)(=O)N2CCN(S(=O)(=O)c3c(F)cccc3F)CC2)c1	< 30%
O=C(c1c(F)cccc1F)N1CCN(S(=O)(=O)c2ccc3c(c2)OCCO3)CC1	< 30%
Nc1cccc(S(=O)(=O)N2CCCN(S(=O)(=O)c3ccc4c(c3)OCCO4)CC2)c1	< 30%

Biological target: T1, Pyruvate kinase PKM
Assay: Activation of PKM2 in presence of excess of phosphoenolpyruvate level
Conditions: not given
Target sequence in this assay (P14618 2-531 limits assumed): as above

SMILES	Activity
COc1ccc(S(=O)(=O)N2CCN(S(=O)(=O)c3ccc4c(c3)OCCO4)CC2)cc1	inactive
O=P(O)(O)OC[C@H]1O[C@@](O)(COP(=O)(O)O)[C@@H](O)[C@@H]1O	inactive

Biological target: T1, Pyruvate kinase PKM
Assay: Activation of PKM2 assessed as effect on Km for ADP relative to untreated control
Conditions: not given
Summary of the method: (§3)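 Steady-state kinetics were measured by the PK–LDH coupled assay at about 22 °C with 10 nM PKM2, 200 mM KCl and 15 mM MgCl2. One substrate (PEP or ADP) was varied with the other held at 4.0 mM, with or without activator. Fluorescence was converted to pmol NADH by a standard curve; initial rates (pmol/min) were fit for KM.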
Target sequence in this assay (P14618 2-531 limits assumed): as above

SMILES	Activity
COc1ccc(S(=O)(=O)N2CCN(S(=O)(=O)c3ccc4c(c3)OCCO4)CC2)cc1	inactive

Biological target: T1, Pyruvate kinase PKM
Assay: Activation of PKM2 assessed as ATP product formation by luminescent pyruvate kinase-luciferase coupled assay
Conditions: not given
Summary of the method: (§4)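 Recombinant human PKM2 (0.1 nM final) in 50 mM imidazole pH 7.2, 50 mM KCl, 7 mM MgCl2, 0.01% Tween 20, 0.05% BSA; 0.1 mM ADP, 0.5 mM PEP; 1 h at r.t., then Kinase-Glo luciferase read of ATP formed. Activation % = (c−n)/(n−i)×100 against DMSO and no-enzyme controls; 100% ≈ 2-fold over basal signal. Max response taken at 57 μM; three separate experiments.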
Target sequence in this assay (P14618 whole entry): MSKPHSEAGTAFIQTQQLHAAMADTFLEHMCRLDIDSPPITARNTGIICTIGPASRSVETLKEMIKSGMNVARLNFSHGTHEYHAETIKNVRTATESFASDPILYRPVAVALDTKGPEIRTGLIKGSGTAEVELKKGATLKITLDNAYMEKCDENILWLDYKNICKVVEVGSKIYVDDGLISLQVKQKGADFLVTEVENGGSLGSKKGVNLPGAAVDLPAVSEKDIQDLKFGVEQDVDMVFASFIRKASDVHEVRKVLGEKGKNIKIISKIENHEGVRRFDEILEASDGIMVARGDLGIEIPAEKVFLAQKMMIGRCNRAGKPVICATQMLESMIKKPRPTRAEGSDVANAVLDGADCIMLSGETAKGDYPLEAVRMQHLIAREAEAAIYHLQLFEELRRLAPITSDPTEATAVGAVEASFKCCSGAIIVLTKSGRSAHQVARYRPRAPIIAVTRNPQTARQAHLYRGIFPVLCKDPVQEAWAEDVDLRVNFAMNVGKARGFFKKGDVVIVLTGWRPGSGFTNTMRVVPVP

SMILES	AC50
O=C(c1c(F)cccc1F)N1CCN(S(=O)(=O)c2ccc3c(c2)OCCO3)CC1	Not Active

Same assay, conditions: read-out: AC50

SMILES	AC50
Nc1cccc(S(=O)(=O)N2CCN(S(=O)(=O)c3ccc4c(c3)OCCO4)CC2)c1	43 nM
COc1cc(F)c(S(=O)(=O)N2CCN(S(=O)(=O)c3cccc(N)c3)CC2)c(F)c1	26 nM
COc1cc(F)c(S(=O)(=O)N2CCCN(S(=O)(=O)c3cccc(N)c3)CC2)c(F)c1	223 nM
Nc1cccc(S(=O)(=O)N2CCN(S(=O)(=O)c3c(F)cccc3F)CC2)c1	99 nM

Biological target: T1, Pyruvate kinase PKM
Assay: Activation of PKM2 assessed as ATP product formation at 57 uM by luminescent pyruvate kinase-luciferase coupled assay relative to fructose-1,6-bis-phosphate
Conditions: not given
Summary of the method: as §4
Target sequence in this assay (P14618 2-531 limits assumed): as the sequence (P14618 2-531 limits assumed) above

SMILES	Activity
O=S(=O)(c1ccc2c(c1)OCCO2)N1CCCN(S(=O)(=O)c2c(F)cccc2F)CC1	120%
Nc1cccc(S(=O)(=O)N2CCN(S(=O)(=O)c3ccc4c(c3)OCCO4)CC2)c1	83.7%
COc1ccc(S(=O)(=O)N2CCN(S(=O)(=O)c3ccc4c(c3)OCCO4)CC2)cc1	92.2%
COc1cc(F)c(S(=O)(=O)N2CCN(S(=O)(=O)c3cccc(N)c3)CC2)c(F)c1	90.5%
O=S(=O)(c1ccc2c(c1)OCCO2)N1CCN(S(=O)(=O)c2c(F)cccc2F)CC1	94.4%
COc1cc(F)c(S(=O)(=O)N2CCCN(S(=O)(=O)c3cccc(N)c3)CC2)c(F)c1	92.5%
Nc1cccc(S(=O)(=O)N2CCN(S(=O)(=O)c3c(F)cccc3F)CC2)c1	84.4%
O=C(c1c(F)cccc1F)N1CCN(S(=O)(=O)c2ccc3c(c2)OCCO3)CC1	inactive
Nc1cccc(S(=O)(=O)N2CCCN(S(=O)(=O)c3ccc4c(c3)OCCO4)CC2)c1	81.7%

Biological target: T1, Pyruvate kinase PKM
Assay: Activation of PKM2 assessed as pyruvate formation by fluorescent pyruvate kinase-lactate dehydrogenase coupled assay
Conditions: not given
Summary of the method: as §2
Target sequence in this assay (P14618 whole entry): as the sequence (P14618 whole entry) above

SMILES	AC50
COc1ccc(S(=O)(=O)N2CCN(S(=O)(=O)c3ccc4c(c3)OCCO4)CC2)cc1	750 nM

Biological target: Pyruvate kinase PKLR (Homo sapiens) (UniProt P30613)
Assay: Activation of PKL assessed as ATP product formation by luminescent pyruvate kinase-luciferase coupled assay relative to control
Parameters: concentration or dose not given beside the values
Conditions: not given
Summary of the method: as §1

SMILES	Activity
O=S(=O)(c1ccc2c(c1)OCCO2)N1CCCN(S(=O)(=O)c2c(F)cccc2F)CC1	< 30%
Nc1cccc(S(=O)(=O)N2CCN(S(=O)(=O)c3ccc4c(c3)OCCO4)CC2)c1	< 30%
COc1ccc(S(=O)(=O)N2CCN(S(=O)(=O)c3ccc4c(c3)OCCO4)CC2)cc1	< 30%
COc1cc(F)c(S(=O)(=O)N2CCN(S(=O)(=O)c3cccc(N)c3)CC2)c(F)c1	< 30%
O=S(=O)(c1ccc2c(c1)OCCO2)N1CCN(S(=O)(=O)c2c(F)cccc2F)CC1	< 30%
COc1cc(F)c(S(=O)(=O)N2CCCN(S(=O)(=O)c3cccc(N)c3)CC2)c(F)c1	< 30%
Nc1cccc(S(=O)(=O)N2CCN(S(=O)(=O)c3c(F)cccc3F)CC2)c1	< 30%
O=C(c1c(F)cccc1F)N1CCN(S(=O)(=O)c2ccc3c(c2)OCCO3)CC1	< 30%
Nc1cccc(S(=O)(=O)N2CCCN(S(=O)(=O)c3ccc4c(c3)OCCO4)CC2)c1	< 30%

Biological target: T1, Pyruvate kinase PKM
Assay: Activation of PKM2 assessed as reduction of Km for phosphoenolpyruvate relative to untreated control
Conditions: not given
Summary of the method: as §3

SMILES	fold change (FC)
COc1ccc(S(=O)(=O)N2CCN(S(=O)(=O)c3ccc4c(c3)OCCO4)CC2)cc1	10

Biological target: Pyruvate kinase PKLR (Homo sapiens) (UniProt P30613)
Assay: Activation of PKR assessed as pyruvate formation by fluorescent pyruvate kinase-lactate dehydrogenase coupled assay relative to control
Parameters: concentration or dose not given beside the values
Conditions: not given

SMILES	Activity
O=S(=O)(c1ccc2c(c1)OCCO2)N1CCCN(S(=O)(=O)c2c(F)cccc2F)CC1	< 30%
Nc1cccc(S(=O)(=O)N2CCN(S(=O)(=O)c3ccc4c(c3)OCCO4)CC2)c1	< 30%
COc1ccc(S(=O)(=O)N2CCN(S(=O)(=O)c3ccc4c(c3)OCCO4)CC2)cc1	< 30%
COc1cc(F)c(S(=O)(=O)N2CCN(S(=O)(=O)c3cccc(N)c3)CC2)c(F)c1	< 30%
O=S(=O)(c1ccc2c(c1)OCCO2)N1CCN(S(=O)(=O)c2c(F)cccc2F)CC1	< 30%
COc1cc(F)c(S(=O)(=O)N2CCCN(S(=O)(=O)c3cccc(N)c3)CC2)c(F)c1	< 30%
Nc1cccc(S(=O)(=O)N2CCN(S(=O)(=O)c3c(F)cccc3F)CC2)c1	< 30%
O=C(c1c(F)cccc1F)N1CCN(S(=O)(=O)c2ccc3c(c2)OCCO3)CC1	< 30%
Nc1cccc(S(=O)(=O)N2CCCN(S(=O)(=O)c3ccc4c(c3)OCCO4)CC2)c1	< 30%
